SENP6 block: SENP6 protease inhibition | inhibition, % at 10 µM | actives 1.8% (n = 330,000) | Recombinant SENP6 catalytic domain, aminoluciferin luminescence | Q9GZR1;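 active means inhibition above about 50% at the single tested dose, limit read from the data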;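 further: plate controls were DMSO wells with enzyme for no effect and DMSO wells lacking enzyme for full effect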
Target sequence (Q9GZR1 628-1112 limits assumed): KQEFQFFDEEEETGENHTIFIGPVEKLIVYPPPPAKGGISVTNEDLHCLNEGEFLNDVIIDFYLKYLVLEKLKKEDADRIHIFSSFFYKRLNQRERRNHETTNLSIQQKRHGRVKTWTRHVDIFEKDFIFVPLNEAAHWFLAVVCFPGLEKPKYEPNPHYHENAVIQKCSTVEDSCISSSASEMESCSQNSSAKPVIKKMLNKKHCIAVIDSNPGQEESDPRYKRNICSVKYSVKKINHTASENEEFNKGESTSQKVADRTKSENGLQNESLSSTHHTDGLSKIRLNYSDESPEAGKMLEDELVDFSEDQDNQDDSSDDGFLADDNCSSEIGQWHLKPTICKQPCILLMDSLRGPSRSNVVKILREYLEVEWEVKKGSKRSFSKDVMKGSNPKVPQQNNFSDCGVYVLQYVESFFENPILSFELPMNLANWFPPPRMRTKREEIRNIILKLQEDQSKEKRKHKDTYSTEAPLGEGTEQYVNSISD
SENP1 FRET inh: inhibitors of human SENP1 SUMO protease catalytic domain. actives 0.21% (n = 360,000). recombinant SENP1 catalytic domain, CyPet-SUMO1-YPet FRET cleavage. inhibition, % at 10 µM. Q9P0U3;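 active means inhibition at least 30% at 10 µM, raw YFP signal under a set limit, fluorescence ratio 0.5 to 1.5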;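 further: 0% = enzyme with DMSO and 100% = no enzyme wells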
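System: Recombinant human SENP1 catalytic domain, His6-tagged | Incubation: Enzyme reaction for 50 min at room temperature, dark | Medium: Tris pH 8 with BME, BSA, NP40 and catalase | Also added: 25 nM SUMO1 FRET substrate | Compound: 10 µM single point, 0.5% DMSO | Measured by: FRET fluorescence in CFP and YFP emission channels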
SENP8 block-1: blocks the human protease SENP8 | Q96LD8 | purified SENP8, Z-RLRGG-aminoluciferin cleavage, luminescence | inhibition, % at 10 µM | actives 1.2% (n = 330,000) | AID 2540; in the data active means inhibition above about 50%
SENP7 inh: SENP7 protease inhibition | Q9BQF6 | actives 1.5% (n = 330,000) | inhibition, % at 5 µM | recombinant SENP7, Z-RLRGG-aminoluciferin luminescence, 40 min;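 active means inhibition above about 50% at the single test dose, limit read from the data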;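 further: plate controls were DMSO with enzyme for no effect and no enzyme buffer wells for full effect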
SENP8 block-2: blocks human SENP8 cleavage of Nedd8 substrate; inhibition, % at 20 µM; AID 602440; recombinant SENP8, Nedd8 substrate fluorescence; actives 0.64% (n = 360,000); in the data active means inhibition mostly above about 40%, no sharp cut-off; inactive means mostly below about 27%
Platelet DG rel: modulates dense granule release in human platelets | human platelet-rich plasma, SFLLRN dense granule ATP release, luminescence | inhibition, %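 (compounds screened at 7.5 µM in platelet-rich plasma)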 | actives 0.22% (n = 300,000) | AID 1663;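 active means mean replicate score, as percent of positive control, at or above 50; inconclusive means mean below 50 but at least one replicate at or above 50; inactive means mean and every replicate below 50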
SENP8 conf: human SENP8 inhibition, confirmed. inhibition, % at 12.5 µM. actives 40% (n = 6,200). AID 488912. Recombinant SENP8, Z-RLRGG-aminoluciferin luminescence, 60 min. shares compounds with SENP7 inh;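 active means mean inhibition across replicates above about 50%, limit read from the data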
SENP6 confirm: human SENP6 inhibition, confirmed; AID 488915; recombinant SENP6, Z-RLRGG-aminoluciferin luminescence; actives 58% (n = 6,200); inhibition, % at 12.5 µM; shares compounds with SENP7 inh
SENP7 conf: confirmation of human SENP7 protease inhibitors; actives 69% (n = 6,200); shares compounds with SENP7 inh; recombinant SENP7, Z-RLRGG-aminoluciferin luminescence, 40 min; inhibition, % at 12.5 µM
Casp3 select: inhibits human caspase-3 in SENP selectivity test. purified caspase-3, Z-DEVD-aminoluciferin luminescence, 60 min. inhibition, % at 12.5 µM. actives 60% (n = 6,200). shares compounds with SENP7 inh. AID 488918;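 active means mean inhibition above about 50%, limit read from the data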;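 further: plate controls were enzyme with DMSO for no effect and wells without caspase-3 for full effect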
SENP luc ctr: interferes with luciferase luminescence in SENP counter-screen; shares compounds with SENP7 inh; Pre-incubated SENP8/Z-RLRGG-aminoluciferin, luciferase luminescence interference; inhibition, % at 12.5 µM; actives 39% (n = 6,200);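 active means mean inhibition above about 50% when retested at one dose, limit read from the data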;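 further: plate controls were DMSO wells with completed reaction for no effect and substrate without enzyme for full effect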
* = called active by the depositor; i = inactive; ? = inconclusive; / = no result shown. Shown are actives, neighbours in structure and some others; about 2.6% of the full set was active somewhere.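 How the source made its calls, unless noted: active means mean inhibition above about 50% in the one-dose retest (limit read from the data); inactive means the rest.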

SMILES	SENP6 block	SENP1 FRET inh	SENP8 block-1	SENP7 inh	SENP8 block-2	Platelet DG rel	SENP8 conf	SENP6 confirm	SENP7 conf	Casp3 select	SENP luc ctr
O=C(O)/C=C/C(=O)Nc1ccc2c(c1)C(=O)c1ccccc1C2=O	78*	15	47	53*	17	2	73*	67*	85*	25	79*
CCCCCCn1c(N2CCC(C(N)=O)CC2)nc2c1c(=O)n(C)c(=O)n2C	3	1	-12	-8	17	0	/	/	/	/	/
COc1ccc(-c2cn3ccc4ccccc4c3n2)cc1	92*	2	83*	92*	i	2	30	86*	100*	87*	46
COc1ccc(NC(=O)C(Cc2ccccc2)n2cccc2)c(OC)c1 (stereo not given)	-5	1	0	-2	28	0	/	/	/	/	/
COCCNC(=O)c1n[nH]c2ccccc12	3	1	-16	-3	9	-1	/	/	/	/	/
COC/C=C/C1=CC2=CC(=O)C(C)(OC(=O)c3cnc4ccccc4n3)C(=O)C2=CN1c1ccccc1 (stereo not given)	3	/	64*	1	/	1	12	11	6	4	0
CN(CC(=O)Nc1ccccc1Cl)C(=O)COC(=O)c1ccc([N+](=O)[O-])s1	70*	3	69*	16	15	/	78*	85*	28	49	-10
Cc1ccc(/C=N/N=C/c2ccc(C)cc2)cc1	1	1	-13	39	14	-3	/	/	/	/	/
Cc1cc(NCc2ccccn2)ccc1Br	47	-7	39	53*	11	8	43	40	69*	39	52*
CSCCC(NS(=O)(=O)c1ccc(C)cc1)C(=O)N1CCN(C(C)=O)CC1 (stereo not given)	-15	2	-7	18	10	1	/	/	/	/	/
N/C(=N\OC(=O)c1ccc(Cl)cc1)c1ccccn1	94*	4	97*	99*	8	52*	88*	99*	103*	98*	79*
COc1nc(C)ccc1-c1noc(-c2cccs2)n1	62*	-4	49	70*	-15	-10	3	48	84*	41	14
O=C(NCCS(=O)(=O)N1CCN(Cc2ccccc2)CC1)c1ccc(F)cc1	-2	1	12	-13	13	6	/	/	/	/	/
O=C(Nc1cc(Cl)ccc1N1CCOCC1)c1ccc(Br)o1	1	0	-2	7	-8	1	/	/	/	/	/
Cc1cc(C)c(S(=O)(=O)/N=C2/C=C(SCC(=O)O)C(=O)c3ccccc32)cc1C	62*	5	28	18	54*	/	15	36	5	-1	-6
COc1cccc(OC)c1C(=O)Nc1nc2cc3c(cc2s1)OCO3	-4	1	-8	1	-130	-9	/	/	/	/	/
O=C(/C=C/c1cccs1)Nc1nncs1	24	1	1	20	1	8	/	/	/	/	/
Fc1cccc(/C=N/Nc2nncc3ccccc23)c1	92*	4	90*	96*	19	24	78*	94*	98*	89*	61*
COc1ccc2cc(-c3ccccc3F)ncc2c1	97*	-3	97*	100*	-119	/	98*	99*	103*	96*	97*
COc1ccc(CC(=O)NCc2ccccc2F)cc1S(=O)(=O)N1CCOCC1	/	4	/	/	15	/	/	/	/	/	/
Cc1ccc(C(=O)n2c(=S)nc3ccccn32)cc1	/	/	/	/	/	22	/	/	/	/	/
COC(=O)C(Cc1ccccc1)NC(=O)CCNC(=O)c1ccco1 (stereo not given)	-19	1	-3	-1	7	-3	/	/	/	/	/
COc1ccc(NC(=O)Nc2c[nH]c(=O)[nH]c2=O)cc1OC	-17	-13	1	-5	16	-3	/	/	/	/	/
Fc1ccc(Nc2nc3ccccc3s2)cc1	34	0	20	44	7	1	/	/	/	/	/
COc1ccc2nc(-c3ccccn3)[nH]c2c1	77*	-2	59*	82*	-412	24	78*	73*	93*	89*	73*
SMILES	SENP6 block	SENP1 FRET inh	SENP8 block-1	SENP7 inh	SENP8 block-2	Platelet DG rel	SENP8 conf	SENP6 confirm	SENP7 conf	Casp3 select	SENP luc ctr
Nc1c(C(=O)O)cnc2c(-c3ccc(Cl)cc3)cnn12	95*	-2	98*	100*	-401	23	52*	100*	103*	98*	96*
CC(C)(C)OC(=O)N1CCC[C@H]1C(=O)NCc1ccc(F)cc1F	/	2	/	/	20	/	/	/	/	/	/
COc1cccc(NC(=O)COC(=O)c2c(C)nn(-c3ccccc3)c2C)c1	76*	1	65*	74*	10	/	71*	67*	90*	70*	75*
C[C@H](CO)N1C[C@H](C)[C@@H](CN(C)C(=O)Nc2ccc(C(F)(F)F)cc2)Oc2ccc(NC(=O)CCC(F)(F)F)cc2C1=O	-14	0	-2	-6	14	/	/	/	/	/	/
Nc1cccc2c(O)cccc12	68*	-8	30	23	-391	0	8	24	10	9	1
O=S1c2ccccc2Sc2ccccc21	/	0	/	/	14	/	/	/	/	/	/
CCC(=O)Nc1cccc(-n2nnnc2SCC(=O)N(C(C)C)C(C)C)c1	-27	2	-9	-8	8	-3	/	/	/	/	/
O=C(O)c1ccccc1OCc1nc2ccccc2s1	92*	-10	90*	92*	-2	14	91*	93*	100*	85*	79*
CCOc1ccc(NC(=O)CN2C(=O)NC(CCc3ccccc3)C2=O)cc1OCC (stereo not given)	68*	-1	-7	1	10	/	9	3	-3	-3	-8
Cc1cc(F)ccc1S(=O)(=O)Nc1ccccc1C(=O)NCc1cccnc1	-3	2	-5	-4	-100	2	/	/	/	/	/
Cc1cc2ccccn2c1C(=S)NC(=O)c1ccccc1	20	-10	2	13	9	2	/	/	/	/	/
Nc1nonc1-n1nnc(C(=O)N/N=C/c2ccncc2)c1-c1ccccc1	-24	-1	2	4	1	7	/	/	/	/	/
CC(C)OCCCNC(=O)c1ccc(NC(=O)C2=CSCCO2)cc1	9	3	-2	3	1	12	/	/	/	/	/

Assay outcomes (PubChem BioAssay)
